What was measured:
[1] = Cytotoxicity; type: cell-based; conditions: mouse, BV2 microglial cells
Method in brief: (§1)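 Mouse BV2 microglia in DMEM with 10% FBS and 1% penicillin–streptomycin, 37 °C, 5% CO2. Seeded at 2 × 10^4 cells/well for 24 h, then exposed to test compound (0, 5, 10, 20, 40, 80 μM) for 24 h. MTT at 500 μg mL−1 for 3 h, formazan dissolved in DMSO, A570. Mean ± SD (n = 3); one-way ANOVA with Dunnett versus vehicle.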

[2] = test system: MCP-1; assay: MCP-1 release; type: cell-based; conditions: LPS-induced BV2 cells, pretreatment, concentration-dependent manner (Fig. 4 and 5)
[3] = test system: IL-6; assay: IL-6 release; type: cell-based; conditions: LPS-induced BV2 cells, pretreatment, concentration-dependent manner (Fig. 4 and 5)
[4] = test system: TNF-α; assay: TNF-α release; type: cell-based; conditions: LPS-induced BV2 cells, pretreatment, concentration-dependent manner (Fig. 4 and 5)
[5] = test system: NF-κB (p65); assay: Western blot of LPS-induced NF-κB; type: cell-based; conditions: pretreated 1 hour with the highest safety dose, LPS for 1 hour (Fig. 6)
Method in brief: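 BV2 cells (2 × 10^6 per 6 cm dish) got the highest non-cytotoxic test-compound concentration for 1 h, then LPS for 1 h. Lysates were centrifuged (4 °C, 12 000 rpm, 10 min), Bradford-quantified, 40 μg run on 10% SDS–PAGE and semi-dry blotted to nitrocellulose. P-p65, p65 (1:1000) and β-actin (1:2000) were detected by HRP anti-rabbit and ECL, then densitometry; one-way ANOVA/Bonferroni versus LPS.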

[6] = test system: BV2 microglial cells; assay: Cytotoxicity; type: cell-based; conditions: 24 hours, MTT, mean ± SD (n = 3)
Method in brief: as §1

[7] = test system: LPS-induced RAW264.7 cells; conditions: cited from earlier work

O=C(O)c1ccc(CO)cc1 [Compound 15, 4-hydroxymethyl benzoic acid]
viability at 24 h, 5 µM [1]: 103 ± 1.97%
viability at 24 h, 10 µM [1]: 105 ± 3.91%
viability at 24 h, 20 µM [1]: 111 ± 2.26%
viability at 24 h, 40 µM [1]: 108 ± 2.12%
viability at 24 h, 80 µM [1]: 104 ± 3.05%

COc1cc(O)c(Cc2ccc(O)cc2)c2c1-c1ccc(O)cc1CC2 [Compound 14, 1-(4-hydroxylbenzyl)-4-methoxy 9,10-dihydrophenanthrene 2,7-diol]
Effect on release of MCP-1 [2]: significantly reduced
viability at 24 h, 5 µM [1]: 108 ± 3.2%
viability at 24 h, 10 µM [1]: 97.9 ± 8.91%
viability at 24 h, 20 µM [1]: 91.9 ± 1.47%
viability at 24 h, 40 µM [1]: 65.9 ± 4.08%
viability at 24 h, 80 µM [1]: 26.7 ± 14.7%
Effect on release of IL-6 [3]: significantly reduced
Effect on release of TNF-α [4]: significantly reduced

COc1ccc2c(c1O)CCc1cc(O)cc(OC)c1-2 [Compound 4, 9,10-dihydro-2,5-dimethoxy-1,7-phenanthrenediol]
viability at 24 h, 5 µM [1]: 102 ± 3.53%
viability at 24 h, 10 µM [1]: 99.3 ± 5.77%
viability at 24 h, 20 µM [1]: 101 ± 2.3%
viability at 24 h, 40 µM [1]: 95.3 ± 3.88%
viability at 24 h, 80 µM [1]: 49.1 ± 24.6%

COc1cc2c(ccc3cc(OC)c(O)c(OC)c32)cc1O [Compound 8, 3,7-dihydroxy-2,4,6-trimethoxyphenanthrene]
viability at 24 h, 5 µM [1]: 106.3 ± 0.36%
viability at 24 h, 10 µM [1]: 100 ± 6.16%
viability at 24 h, 20 µM [1]: 108.2 ± 0.53%
viability at 24 h, 40 µM [1]: 113 ± 1.57%
viability at 24 h, 80 µM [1]: 94.4 ± 21.2%

COc1cc(O)cc2c1-c1c(O)cccc1CC2 [Compound 7, hircinol]
viability at 24 h, 5 µM [1]: 105 ± 4.37%
viability at 24 h, 10 µM [1]: 108 ± 3.16%
viability at 24 h, 20 µM [1]: 112 ± 2.51%
viability at 24 h, 40 µM [1]: 111 ± 1.88%
viability at 24 h, 80 µM [1]: 104 ± 9.12%

O=Cc1ccc(O)cc1 [Compound 5, p-hydroxybenzaldehyde]
viability at 24 h, 5 µM [1]: 105 ± 1.81%
viability at 24 h, 10 µM [1]: 104 ± 7.68%
viability at 24 h, 20 µM [1]: 101 ± 7.37%
viability at 24 h, 40 µM [1]: 101 ± 14.9%
viability at 24 h, 80 µM [1]: 94.5 ± 21.6%

COc1cc(C(=O)O)ccc1O [Compound 11, vanillic acid]
viability at 24 h, 5 µM [1]: 102.9 ± 0.86%
viability at 24 h, 10 µM [1]: 99.7 ± 1.55%
viability at 24 h, 20 µM [1]: 98.77 ± 0.86%
viability at 24 h, 40 µM [1]: 94.8 ± 2.82%
viability at 24 h, 80 µM [1]: 86.4 ± 4.09%

COC1=CC(=O)c2c(ccc3cc(OC)c(OC)c(OC)c23)C1=O [Compound 1, 2,5,6,7-tetramethoxy-1,4-phenanthrenequinone]
Effect on release of MCP-1 [2]: significantly reduced
viability at 24 h, 5 µM [1]: 101 ± 3.33%
viability at 24 h, 10 µM [1]: 101.5 ± 0.67%
viability at 24 h, 20 µM [1]: 105 ± 7.09%
viability at 24 h, 40 µM [1]: 102 ± 8.6%
viability at 24 h, 80 µM [1]: 73.7 ± 18.5%
Effect on release of IL-6 [3]: significantly reduced
Effect on release of TNF-α [4]: significantly reduced

COC1=CC(=O)c2ccc3cc(OC)c(OC)c(OC)c3c2C1=O [Compound 3, 3,5,6,7-tetramethoxy-1,4-phenanthrenequinone]
Effect on release of MCP-1 [2]: significantly reduced
viability at 24 h, 5 µM [1]: 99.9 ± 1.96%
viability at 24 h, 10 µM [1]: 95.6 ± 7.44%
viability at 24 h, 20 µM [1]: 94.9 ± 3.76%
viability at 24 h, 40 µM [1]: 88.8 ± 6.76%
viability at 24 h, 80 µM [1]: 55.1 ± 26.4%
Effect on release of IL-6 [3]: significantly reduced
Effect on LPS-induced NF-κB (p65) phosphorylation (P-p65-NF-κB/p65-NF-κB ratio) [5]: significantly suppressed
Effect on release of TNF-α [4]: significantly reduced

O=C(O)c1ccc(O)cc1 [Compound 10, p-hydroxybenzoic acid]
viability at 24 h, 5 µM [1]: 101 ± 2.85%
viability at 24 h, 10 µM [1]: 96.6 ± 1.58%
viability at 24 h, 20 µM [1]: 104 ± 7.79%
viability at 24 h, 40 µM [1]: 95.8 ± 4.1%
viability at 24 h, 80 µM [1]: 85.1 ± 9.87%

COc1cc(/C=C/C(=O)NCCc2ccc(O)cc2)ccc1O [Compound 17, N-trans-feruloyl tyramine]
viability at 24 h, 5 µM [1]: 107 ± 6.44%
viability at 24 h, 10 µM [1]: 97.3 ± 7.01%
viability at 24 h, 20 µM [1]: 101 ± 8.73%
viability at 24 h, 40 µM [1]: 101 ± 5.33%
viability at 24 h, 80 µM [1]: 84.9 ± 5.53%

coelonin [Compound 6]
Effect on release of MCP-1 [2]: significantly reduced
Percentage viability (%) ([6]; 5 μM): 106.33 ± 4.65%
Percentage viability (%) ([6]; 10 μM): 108.08 ± 5.54%
Percentage viability (%) ([6]; 20 μM): 105.55 ± 7.76%
Percentage viability (%) ([6]; 40 μM): 76.69 ± 2.86 %
Percentage viability (%) ([6]; 80 μM): 44.78 ± 13.23 %
Anti-inflammatory activity [7]: anti-inflammatory activity
Effect on release of IL-6 [3]: significantly reduced
Effect on release of TNF-α [4]: significantly reduced

COc1cc2ccc3cccc(O)c3c2c(OC)c1O [Compound 9, bulbophyllanthrin]
viability at 24 h, 5 µM [1]: 102 ± 2.99%
viability at 24 h, 10 µM [1]: 101 ± 4.09%
viability at 24 h, 20 µM [1]: 105 ± 3.47%
viability at 24 h, 40 µM [1]: 105 ± 5.59%
viability at 24 h, 80 µM [1]: 112 ± 5.8%

Source: article PMC11375963 (RSC Advances, 2024)
